From ChEMBL document CHEMBL1152432, “2-Arylamino-4-amino-5-aroylthiazoles. "One-pot" synthesis and biological evaluation of a new class of inhibitors of tubulin polymerization” (J Med Chem, 2009)
pIC50: −log10 of the molar value.

How the values were obtained:
FM3A = assay: Antiproliferative activity against mouse FM3A cells after 2 days by coulter counter method; assay type: functional, cell-based; details: 48 h
Procedure, shortened: (§1)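 Cells seeded at 300,000-500,000 cells/mL, mixed 1:1 with compound dilutions and incubated 2 days at 37 °C. Cell number counted by Coulter counter. Mean ± SE of at least three independent experiments.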

HeLa [1] = assay: Antiproliferative activity against human HeLa cells after 2 days by coulter counter method; assay type: functional, cell-based; details: 48 h; procedure, shortened: as §1
CCRF-CEM = assay: Antiproliferative activity against human CEM cells after 2 days by coulter counter method; assay type: functional, cell-based; details: 48 h; procedure, shortened: as §1
MOLT-4 = assay: Antiproliferative activity against human MOLT4 cells after 2 days by coulter counter method; assay type: functional, cell-based; details: MOLT-4, 48 h; procedure, shortened: as §1
L1210 = assay: Antiproliferative activity against mouse L1210 cells after 2 days by coulter counter method; assay type: functional, cell-based; details: L1210, 48 h
Procedure, shortened: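 Cells seeded at 300,000-500,000 cells/mL, mixed 1:1 with compound dilutions and incubated 2 days at 37 °C. Cell number counted by Coulter counter. IC50 is the concentration giving 50% inhibition of proliferation, taken from dose-response curves. Mean ± SE of at least three independent experiments.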

[2] = Inhibition of bovine brain tubulin polymerization by turbidimetry; set-up: species or system Bos taurus
Procedure, shortened: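 Purified bovine brain tubulin (10 μM) preincubated with varying compound concentrations in glutamate buffer at 30 °C, then chilled to 0 °C. GTP added, mixtures warmed to 30 °C in a recording spectrophotometer and assembly followed turbidimetrically.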

HeLa [3] = assay: Cell cycle arrest in human HeLa cells assessed as accumulation at subG1 phase at 30 nM after 24 hrs uisng propidium iodide staining by flow cytometry; assay type: functional
Procedure, shortened: (§2)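 Exponentially growing HeLa cells (5×10^5) treated 24 h. Floating and trypsinized cells pooled, fixed in ice-cold 70% ethanol, lysed with RNaseA buffer and stained with propidium iodide. DNA histograms acquired by flow cytometry. Percentages of G1, S and G2/M phases calculated on living cells, with the sub-G1 peak also scored.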

HeLa [4] = assay: Cell cycle arrest in human HeLa cells assessed as accumulation at G1 phase at 30 nM after 24 hrs uisng propidium iodide staining by flow cytometry; assay type: functional; procedure, shortened: as §2
HeLa [5] = assay: Cell cycle arrest in human HeLa cells assessed as accumulation at G2/M phase at 30 nM after 24 hrs uisng propidium iodide staining by flow cytometry; assay type: functional; procedure, shortened: as §2
HeLa [6] = assay: Cell cycle arrest in human HeLa cells assessed as accumulation at S phase at 30 nM after 24 hrs uisng propidium iodide staining by flow cytometry; assay type: functional; procedure, shortened: as §2
Bos taurus = species: Bos taurus; assay: Displacement of [3H]colchicine from bovine brain tubulin at 1 uM
Procedure, shortened: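 Reaction mixtures held 1 μM bovine brain tubulin, 5 μM [3H]colchicine and 1 μM test compound. Inhibition of radiolabelled colchicine binding to tubulin was measured.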

HeLa [7] = assay: Induction of apoptosis in human HeLa cells assessed as appearance of hypodiploid cells after 24 hrs using propidium iodide staining by flow cytometry; assay type: functional, cell-based
Procedure, shortened: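 HeLa cells (5×10^5, exponential growth) exposed to a range of concentrations for 24 h, then ethanol-fixed (70%, ice-cold), RNaseA-treated and propidium iodide-stained for flow cytometry. Apoptotic fraction taken as the cells forming a sub-G1 peak.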

| pIC50 [2] | inhibition (Bos taurus) | Compound | pIC50 (FM3A) | pIC50 (HeLa [1]) | pIC50 (CCRF-CEM) | pIC50 (MOLT-4) | pIC50 (L1210) | Activity (HeLa [3]) | Activity (HeLa [4]) | Activity (HeLa [5]) | Activity (HeLa [6]) | Activity (HeLa [7]) |
| --- | --- | --- | --- | --- | --- | --- | --- | --- | --- | --- | --- | --- |
|  |  | COc1ccc(/N=c2/[nH]c(N)c(C(=O)c3ccc(OC)cc3)s2)cc1 | 6.20 | 6.48 | 5.92 | 6.49 | 6.33 |  |  |  |  |  |
|  |  | COc1cccc(Nc2nc(N)c(C(=O)c3cc(OC)c(OC)c(OC)c3)s2)c1 | 5.70 | 6.00 | 5.89 | 6.28 | 5.68 |  |  |  |  |  |
|  |  | COc1ccc(C(=O)c2sc(Nc3ccccc3)nc2N)cc1 | < 5.00 | < 5.00 | 5.04 | 5.16 | < 5.00 |  |  |  |  |  |
| 5.60 | 75% | COc1cc(C(=O)c2sc(Nc3ccccc3)nc2N)cc(OC)c1OC | 7.64 | 7.85 | 8.03 | 8.22 | 7.74 | 22.2% | 32.1% | 42.3% | 25.6% | Dose-dependent effect |
|  |  | Nc1nc(Nc2ccc(Cl)cc2)sc1C(=O)c1ccccc1 | < 5.00 | < 5.00 | < 5.00 | < 5.00 | < 5.00 |  |  |  |  |  |
|  |  | Nc1nc(Nc2ccc(F)cc2)sc1C(=O)c1ccccc1 | < 5.00 | < 5.00 | < 5.00 | < 5.00 | < 5.00 |  |  |  |  |  |
|  |  | COc1ccc(Nc2nc(N)c(C(=O)c3ccc(Br)cc3)s2)cc1 | 7.00 | 7.10 | 7.41 | 7.80 | 6.96 |  |  |  |  |  |
|  | 35% | Nc1nc(Nc2ccccc2)sc1C(=O)c1ccccc1 | 5.09 | 5.21 | 5.41 | 5.14 | 5.09 |  |  |  |  |  |
|  |  | COc1ccc(C(=O)c2sc(Nc3ccccc3)nc2N)cc1OC | < 5.00 | 5.22 | 5.16 | 5.26 | < 5.00 |  |  |  |  |  |
| 6.14 | 87% | COc1cc(C(=O)c2sc(Nc3ccc(C)cc3)nc2N)cc(OC)c1OC | 7.82 | 7.07 | 7.39 | 7.68 | 7.51 | 18.9% | 32.1% | 50.5% | 17.4% | Dose-dependent effect |
|  |  | COc1cc(C(=O)c2sc(Nc3ccc(Cl)cc3)nc2N)cc(OC)c1OC | 6.38 | 6.74 | 6.72 | 6.96 | 6.38 |  |  |  |  |  |
|  |  | COc1ccc(C(=O)c2sc(Nc3ccc(Cl)cc3)nc2N)cc1 | < 5.00 | < 5.00 | < 5.00 | < 5.00 | < 5.00 |  |  |  |  |  |
| 5.55 | 63% | COc1ccc(Nc2nc(N)c(C(=O)c3ccc(OC)c(OC)c3)s2)cc1 | 7.15 | 7.28 | 8.00 | 7.43 | 7.42 | 17.8% | 35.7% | 48.8% | 15.5% | Dose-dependent effect |
|  |  | COc1ccc(C(=O)c2sc(Nc3ccc(F)cc3)nc2N)cc1 | < 5.00 | < 5.00 | < 5.00 | < 5.00 | < 5.00 |  |  |  |  |  |
| 5.85 | 77% | COc1ccc(Nc2nc(N)c(C(=O)c3ccccc3OC)s2)cc1 | 7.28 | 7.77 | 7.77 | 7.74 | 7.51 | 28.6% | 38.5% | 40.1% | 20.4% | Dose-dependent effect |
| 5.85 | 84% | COc1ccc(Nc2nc(N)c(C(=O)c3cccc(OC)c3)s2)cc1 | 7.30 | 7.43 | 8.00 | 8.40 | 7.46 | 9.6% | 40% | 39.2% | 20.8% |  |
| 5.96 | 89% | COc1ccc(Nc2nc(N)c(C(=O)c3ccc(Cl)cc3)s2)cc1 | 7.23 | 7.08 | 7.72 | 7.89 | 7.08 | 23.3% | 17.1% | 64% | 18.9% | Dose-dependent effect |
|  |  | COc1ccc(Nc2nc(N)c(C(=O)c3ccc([N+](=O)[O-])cc3)s2)cc1 | 6.51 | 6.46 | 7.51 | 7.54 | 6.55 |  |  |  |  |  |
|  |  | COc1cc(C(=O)c2sc(Nc3ccc(F)cc3)nc2N)cc(OC)c1OC | 7.24 | 6.36 | 6.40 | 6.55 | 6.05 |  |  |  |  |  |
|  |  | COc1ccccc1C(=O)c1sc(Nc2ccccc2)nc1N | 5.96 | 5.92 | 6.14 | 5.89 | 5.96 |  |  |  |  |  |
| 5.44 | 43% | COc1cccc(Nc2nc(N)c(C(=O)c3ccccc3)s2)c1 | 5.30 | 5.49 | 5.54 | 5.82 | 5.09 |  |  |  |  |  |
| 5.40 | 58% | Cc1ccc(Nc2nc(-n3ccnc3C)cs2)cc1 | 5.92 | 6.28 | 5.82 | 6.29 | 5.74 |  |  |  |  |  |
|  |  | COc1ccc(Nc2nc(N)c(C(=O)c3ccccc3)s2)cc1 | 6.14 | 6.64 | 6.52 | 6.64 | 6.07 |  |  |  |  |  |
|  |  | COc1ccc(Nc2nc(N)c(C(=O)c3cc(OC)c(OC)c(OC)c3)s2)cc1 | 5.66 | 6.25 | 5.96 | 6.32 | 5.82 |  |  |  |  |  |
|  |  | COc1cccc(C(=O)c2sc(Nc3ccccc3)nc2N)c1 | 5.21 | 5.77 | 5.64 | 5.89 | 5.12 |  |  |  |  |  |
|  |  | Cc1ccc(Nc2nc(N)c(C(=O)c3ccccc3)s2)cc1 | 5.82 | 6.05 | 6.43 | 6.68 | 5.55 |  |  |  |  |  |

| Compound | pIC50 [2] | inhibition (Bos taurus) | pIC50 (FM3A) | pIC50 (HeLa [1]) | pIC50 (CCRF-CEM) | pIC50 (MOLT-4) | pIC50 (L1210) | Activity (HeLa [3]) | Activity (HeLa [4]) | Activity (HeLa [5]) | Activity (HeLa [6]) | Activity (HeLa [7]) |
| --- | --- | --- | --- | --- | --- | --- | --- | --- | --- | --- | --- | --- |
| COc1ccc(/C=C\c2cc(OC)c(OC)c(OC)c2)cc1O [COMBRETASTATIN A4] | 5.85 |  |  |  |  |  |  |  |  |  |  |  |
